Reference: ChEMBL document CHEMBL1144328, “2,3-Diarylthiophenes as selective EP1 receptor antagonists” (Bioorg Med Chem Lett, 2005)

Columns and labels:
[1] = molecular target: T1, Prostaglandin E2 receptor EP1 subtype (Homo sapiens) (UniProt P34995); experiment: Inhibitory activity against Prostaglandin E receptor in functional cell based assay
T1 sequence (whole entry): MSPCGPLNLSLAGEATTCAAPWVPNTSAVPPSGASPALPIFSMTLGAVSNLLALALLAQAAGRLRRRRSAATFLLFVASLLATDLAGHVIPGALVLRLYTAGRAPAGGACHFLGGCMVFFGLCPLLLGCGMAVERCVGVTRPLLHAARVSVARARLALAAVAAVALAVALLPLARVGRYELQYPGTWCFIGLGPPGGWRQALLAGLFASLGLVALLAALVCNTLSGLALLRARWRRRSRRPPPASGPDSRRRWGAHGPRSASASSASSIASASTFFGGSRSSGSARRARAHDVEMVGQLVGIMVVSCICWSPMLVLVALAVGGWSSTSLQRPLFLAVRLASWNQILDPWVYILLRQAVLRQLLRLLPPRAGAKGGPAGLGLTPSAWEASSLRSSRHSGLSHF
In short: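 HEK293 cells stably expressing human EP1, grown with hygromycin B and G418 at 37 °C and 6% CO2, seeded one day before, then loaded with FLIPR no-wash dye for 1 h at 37 °C in HBSS/20 mM HEPES pH 7.4. FLIPR fluorescence read after a 10 min antagonist preincubation and 5 min PGE2. PGE2 curves (0.001–30 µM) run alone and at three fixed antagonist concentrations; Kb reported.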

[2] = molecular target: T2, Prostaglandin E2 receptor EP1 subtype (Rattus norvegicus, UniProt P70597); experiment: Binding affinity towards Prostaglandin E receptor was determined in rat
T2 sequence (P70597 whole entry): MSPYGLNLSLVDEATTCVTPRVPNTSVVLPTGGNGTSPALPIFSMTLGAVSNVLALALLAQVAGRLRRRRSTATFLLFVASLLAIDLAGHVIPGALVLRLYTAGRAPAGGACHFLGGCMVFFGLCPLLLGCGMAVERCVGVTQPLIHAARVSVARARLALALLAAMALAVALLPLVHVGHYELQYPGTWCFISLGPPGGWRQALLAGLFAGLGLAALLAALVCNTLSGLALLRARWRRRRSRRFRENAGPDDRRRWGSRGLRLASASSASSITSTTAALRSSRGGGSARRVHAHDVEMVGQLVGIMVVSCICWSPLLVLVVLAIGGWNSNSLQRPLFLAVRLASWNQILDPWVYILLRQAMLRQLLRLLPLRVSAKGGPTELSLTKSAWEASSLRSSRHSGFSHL

[3] = Bioavailability of compound in rat; type: ADME, organism-based; settings: in vivo
[4] = Half life of compound in rat; type: ADME; settings: in vivo
[5] = Maximum plasma concentration of compound in rat at 4 h; type: ADME, organism-based
[6] = molecular target: T3, Prostaglandin E2 receptor EP1 subtype (Homo sapiens, UniProt P34995); experiment: Binding affinity against Prostaglandin E receptor was determined in human
T3 sequence (P34995 whole entry): T1 sequence (whole entry)

Thromboxane A2 receptor = molecular target: T4, Thromboxane A2 receptor (Homo sapiens, UniProt P21731); experiment: Binding affinity against human Prostanoid TP receptor
T4 sequence (P21731 whole entry): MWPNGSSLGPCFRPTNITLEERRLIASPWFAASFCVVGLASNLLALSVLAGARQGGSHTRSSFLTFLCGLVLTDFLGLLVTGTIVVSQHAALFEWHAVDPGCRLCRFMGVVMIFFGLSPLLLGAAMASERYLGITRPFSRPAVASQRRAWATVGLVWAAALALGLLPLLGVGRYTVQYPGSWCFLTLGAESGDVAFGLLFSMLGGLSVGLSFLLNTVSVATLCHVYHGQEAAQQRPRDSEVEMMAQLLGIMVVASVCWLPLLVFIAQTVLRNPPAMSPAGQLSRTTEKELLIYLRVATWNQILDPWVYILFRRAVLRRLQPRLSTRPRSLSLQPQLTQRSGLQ

[7] = molecular target: T3, Prostaglandin E2 receptor EP1 subtype; experiment: Binding affinity against Prostaglandin E receptor in presence of 2% human serum albumin

Compound O=C(O)c1cccc(-c2sccc2-c2cc(Cl)ccc2OCc2ccccc2)n1 has a Kb [1] of 1 nM, a Ki [2] of 12 nM and a bioavailability [3] of 73%. The half-life [4] was 4 h, the Cmax [5] was 20 µM and the Ki [6] was 6 nM. For the same compound, the Ki (Thromboxane A2 receptor) was 140 nM and the Ki [7] was 280 nM.

OC(c1cncc(-c2sccc2-c2cc(Cl)ccc2OCc2ccccc2)c1)C(F)(F)F (stereo not given) showed a half-life [4] of 1 h, a Ki [6] of 3 nM and a Ki (Thromboxane A2 receptor) of 120 nM. For the same compound, the Ki [7] was 6 nM.

Compound OC(c1cncc(-c2sccc2-c2cc(Cl)ccc2OCc2ccccc2)c1)(C(F)(F)F)C(F)(F)F has a Ki [6] of 260 nM and a Ki (Thromboxane A2 receptor) of 200 nM.

With O=C(Cc1ccccc1)Nc1cccc(-c2sccc2-c2cc(Cl)ccc2OCc2ccccc2)c1 the half-life [4] was under 1 h, the Ki [6] was 4 nM and the Ki (Thromboxane A2 receptor) was over 21000 nM. For the same compound, the Ki [7] was 5 nM.

Compound O=C(O)Cc1cccc(-c2sccc2-c2cc(Cl)ccc2OCc2ccccc2)c1 has a Kb [1] of 66 nM, a half-life [4] of 3 h and a Ki [6] of 15 nM. It also gave a Ki (Thromboxane A2 receptor) of 150 nM and a Ki [7] of 220 nM.

In the case of CC(NC(=O)c1cccc(-c2sccc2-c2cc(Cl)ccc2OCc2ccccc2)c1)c1cccnc1 (stereo not given), the Kb [1] is reported as 97 nM, the half-life [4] is reported as under 1 h and the Ki [6] is reported as 9 nM. The Ki (Thromboxane A2 receptor) was 1200 nM and the Ki [7] was 17 nM.

OC(O)(c1cncc(-c2sccc2-c2cc(Cl)ccc2OCc2ccccc2)c1)C(F)(F)F gave a Kb [1] of 70 nM, a half-life [4] of 2 h and a Ki [6] of 4 nM. For the same compound, the Ki (Thromboxane A2 receptor) was 220 nM and the Ki [7] was 5 nM.

Work on NS(=O)(=O)c1cccc(-c2ccsc2-c2cc(Cl)ccc2OCc2ccccc2)c1 yielded a Kb [1] of 100 nM, a half-life [4] of 2 h and a Ki [6] of 8 nM. The Ki (Thromboxane A2 receptor) was 390 nM and the Ki [7] was 18 nM.

Compound N#CC(O)c1cncc(-c2sccc2-c2cc(Cl)ccc2OCc2ccccc2)c1 (stereo not given) has a Ki [6] of 23 nM, a Ki (Thromboxane A2 receptor) of 360 nM and a Ki [7] of 160 nM.

For O=C(O)c1cncc(-c2sccc2-c2cc(Cl)ccc2OCc2ccccc2)c1, the Kb [1] was 4 nM, the half-life [4] was under 0.5 h and the Ki [6] was 3 nM. The Ki (Thromboxane A2 receptor) was 230 nM and the Ki [7] was 90 nM.

Compound O=S(=O)(Cc1ccccc1)Nc1cccc(-c2sccc2-c2cc(Cl)ccc2OCc2ccccc2)c1 has a half-life [4] of under 1 h, a Ki [6] of 52 nM and a Ki (Thromboxane A2 receptor) of over 21000 nM. For the same compound, the Ki [7] was 72 nM.

In the case of O=C(O)c1cccc(-c2sccc2-c2cc(Cl)ccc2OCc2ccccc2)c1, the Kb [1] is reported as 7 nM, the half-life [4] is reported as under 0.5 h and the Ki [6] is reported as 4 nM. It also gave a Ki (Thromboxane A2 receptor) of 100 nM and a Ki [7] of 70 nM.
